Hits are enriched below; roughly 9.2% of the tested compounds scored in any of these assays.
PTEN del growth: suppresses growth of cells with PTEN deletion; HCT116 PTEN-null viability, CellTiter-Glo, 60 h; active compounds read low; viability, % at 10 µM; 1.2% of 140,000 active;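 active = viability at or below a set limit, 4 SD under the median of all tested compounds, cut at about 3.7% in these data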;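 also: PTEN knockout HCT116 line with beta catenin targeted HCT116 as companion control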
Dynein cargo inh: dynein cargo transport inhibition. AID 1381. 3617.4 mouse cells, GR-EGFP nuclear translocation imaging; test concentration mostly 20 µM; stimulated with dexamethasone, 1 µM; active compounds read low. 0.47% of 220,000 active. z-score, hits read low;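 active = plate z-score of nuclear minus cytoplasmic receptor signal below a set negative limit, without overly bright fluorescence or cell loss, cut at about -3.5 in these data, passing the limit was not always enough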;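 also: z-score of nuclear minus cytoplasmic ring GR-EGFP intensity difference per well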
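Also added – dexamethasone, 1.0 µM final · Buffer or medium – tet-free, stripped-serum medium · Schedule – induction 48 h, compound 1 h, agonist 30 min · Detection – formaldehyde fixation, Hoechst nuclear stain, 10x automated fluorescence imaging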
bCat KO growth: beta-catenin-lacking colon tumor cell growth suppression; 1.5% of 140,000 active; HCT116 beta-catenin knockout viability, CellTiter-Glo, 60 h; active compounds read low; viability, % at 10 µM; AID 818;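 active = viability at or under a set limit, the compound median less 4 SD, cut at about 6% in these data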;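 also: 0% = Hyamine 1622 control at 20 µM and 100% = untreated cell control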
Autophagy mod: modulators of autophagy. MEF GFP-LC3 puncta imaging; test concentration mostly 10 µM. calls only at 10 µM (by protocol). 0.98% of 190,000 active. AID 463193;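 active = percentage of spot-positive cells more than 3 SD above its plate mean, without a fluorescence outlier flag or 80% toxicity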;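 also: spot-positive cell cutoff set from DMSO-treated cells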
L major viab: reduces viability of Leishmania major promastigotes. resazurin fluorescence viability. inhibition, % at 10 µM. 9% of 200,000 active; in the data active = inhibition above about 50%;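 also: promastigotes grown with compound for 44 hours at 28 °C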
Starred values were filed as active, the others as inactive; i = inactive; / = no result given; + = active, no number.

SMILES	PTEN del growth	Dynein cargo inh	bCat KO growth	Autophagy mod	L major viab
CCn1c(CN2CCN(CCO)CC2)nc2ccccc21	/	-0.154	/	i	4.6
O=C(NCCSCc1ccccc1)c1ccc(C2SCC(=O)N2Cc2ccccc2)cc1 (stereo not given)	66.5	-0.0968	63.5	i	35.9
O=C(Nc1nnc(C2=COCCO2)o1)c1ccc(S(=O)(=O)N2CCCCC2)cc1	/	-0.562	/	i	3.7
Cc1ccc(CN(Cc2cccnc2)C(=O)CN2C(=O)COc3ccccc32)o1	75.5	0.335	76.9	i	72.5*
COC(=O)c1ccc(C(=O)OC)c(NC(=O)CSCC(=O)O)c1	/	2.5	/	/	/
COc1ccc(OCC2CCCN(Cc3nc(CC4CC4)no3)C2)cc1 (stereo not given)	/	-0.337	/	i	-2.9
O=C(NCc1ccccc1)c1cccc(NS(=O)(=O)c2cccc3cccnc23)c1	102.9	-0.305	90.0	i	54.0*
CC1(C)Cc2noc(N)c2C(C)(C)N1O	91.0	-0.747	92.6	i	-2.9
Cc1ccc(OCCCNCCO)c(Br)c1	34.8	-0.0146	28.9	i	72.7*
O=C(Nc1ccc(Nc2ccccc2)cc1)C(Cl)(Cl)Cl	24.0	0.18	19.3	i	78.4*
COC(=O)c1sc(-c2ccc(C(C)(C)C)cc2)cc1NC(=O)CCC(=O)O	/	-0.672	/	/	/
COCCCNCCCCOc1ccc(Br)cc1C	62.0	-0.488	58.4	i	98.9*
CC1(c2ccc(Cl)cc2)NC(=O)CS1 (stereo not given)	/	0.312	/	i	-6.3
C/C(=N\NC(=O)CCCNc1ccc(C)cc1)c1ccccn1	5.5	0.135	5.8*	i	98.2*
CCOC(=O)N1CCN(c2cc(N3CCN(CC)CC3)c(F)cc2[N+](=O)[O-])CC1C (stereo not given)	58.3	-0.15	51.0	i	100.2*
COc1ccc(OCC(O)CNC(=O)/C=C/c2cccc([N+](=O)[O-])c2)cc1 (stereo not given)	/	-0.685	/	i	5.3
CC(C)c1nc2sc3c(NCc4ccccc4)ncnc3c2c2c1COC(C)(C)C2	42.4	0.155	40.4	+	1.3
O=C(NC1CCCCC1)C(=S)N1CCOCC1	/	0.851	/	i	0.0
Cc1ccc(S(=O)(=O)N2CCN(C3CCN(Cc4ccccc4)CC3)CC2)cc1	98.1	-0.676	77.4	i	97.8*
COc1ccc(NC(=O)/C(C#N)=C\C=C\c2ccco2)cc1	13.8	0.452	9.5	i	-0.5
c1cc(CNC2C3CC4CC(C3)CC2C4)ccn1 (stereo not given)	/	-0.00512	/	i	82.8*
Cn1cc(C=O)c2cc(S(=O)(=O)N3CCOCC3)ccc21	96.7	1.3	90.9	i	-6.1
Cc1ccccc1OCc1nc2ccccc2c(=O)n1/N=C/c1cn[nH]c1-c1ccccc1	30.8	0.283	33.7	+	100.3*
CSc1ccc(-c2nc3cnccn3c2Nc2ccc3c(c2)OCO3)cc1	32.9	-0.282	37.8	i	100.3*
O=C(Nc1nc2ccc([N+](=O)[O-])cc2s1)C1CCCO1 (stereo not given)	/	0.293	/	+	0.7
SMILES	PTEN del growth	Dynein cargo inh	bCat KO growth	Autophagy mod	L major viab
COc1ccccc1OCC#CCNC1CCCCC1C (stereo not given)	/	1.03	/	i	77.7*
COC(C[C@H]1O[C@H]1[C@H](O)[C@@H](C)OCc1ccccc1)OC	/	-0.241	/	/	/
Clc1cc(Br)ccc1OCCCn1ccnc1	89.3	0.145	81.3	i	97.0*
O=C(N/N=C/c1ccccn1)c1cc(-c2ccc(Cl)cc2)nc2ccccc12	3.2*	-0.0899	3.7*	i	97.8*
COc1ccc(/C=C2\C(=O)N(Cc3ccc(F)cc3)CC(=O)N2Cc2ccccc2)cc1	54.8	/	67.4	i	95.3*
Oc1ccc(Nc2nc(N3CCCC3)c3ccccc3n2)cc1	1.8*	-1.11	2.0*	+	100.4*
O=C(CSc1nnc(NC2CCCCC2)s1)NCc1ccco1	/	-1.17	/	i	8.2
CCS(=O)(=O)N1CCN(Cc2c[nH]c3ccccc23)CC1	/	-0.193	/	i	-3.3
O=C(CN1C(=O)C2CC=CCC2C1=O)Nc1ccc(S(=O)(=O)N2CCOCC2)cc1 (stereo not given)	/	1.2	/	i	11.4
COc1ccc(Cn2c(=O)[nH]c3cc(C(=O)NC4CCCC4)ccc3c2=O)cc1	/	-0.218	/	+	-1.4
Cc1cccc(-n2c(C)cc(/C=C3\C(=N)N4N=C(CC(C)C)SC4=NC3=O)c2C)c1	97.5	-0.0634	101.4	i	58.6*
CCCCCNC(=O)C(C#N)c1nc2ccccc2nc1N1CCCC1 (stereo not given)	87.4	-0.313	95.1	+	-6.2
CCOC(=O)N1CCC(Nc2c(NCCN3CCN(c4ccccc4F)CC3)c(=O)c2=O)CC1	88.3	0.0293	88.4	i	-6.5
Cc1[nH]n(-c2cccc3ccccc23)c(=O)c1/C=N/NC(=O)c1cccc([N+](=O)[O-])c1	3.6*	-0.0513	4.5*	i	-5.0
O=C(NNc1ccccc1Br)C(O)(c1cccc(C(F)(F)F)c1)c1cccc(C(F)(F)F)c1	2.1*	-0.0534	1.9*	i	9.6
COc1ccccc1CNC(=O)/C=C/c1ccc(S(=O)(=O)N2CCOCC2)cc1	/	-1.21	/	i	7.0
COc1ccccc1C(=O)NCC(=O)N/N=C/c1cc(Br)ccc1OC(=O)/C=C\c1ccco1	35.7	0.118	27.0	i	92.3*
OCC1(CCCc2ccccc2)CCN(Cc2ccc(F)cc2)CC1	/	0.0725	/	i	91.3*
CCOc1ccc(-c2csc(NC(=O)CSC3=NC(=O)CN3C(C)=O)n2)c2ccccc12	97.6	-0.333	97.8	i	-0.8
O=C(NCC(c1cccs1)N1CCOCC1)c1ccc(Cl)c([N+](=O)[O-])c1 (stereo not given)	30.6	1.12	32.1	i	-2.5
O=C(CSc1nnc(-c2ccncc2)o1)Oc1ccccc1	109.1	-0.122	103.8	i	-6.1
COc1ccc(N2C(=O)C(F)(F)C2c2ccc(C)cc2)cc1OC (stereo not given)	/	-0.996	/	i	-0.2
O=C(CCN1CCc2ccccc2C1)c1ccc2c(c1)OCCO2	80.3	-1.42	64.3	i	100.5*
COc1n[nH]c(C(=O)Nc2cc(F)ccc2C)c1[N+](=O)[O-]	101.8	0.15	96.5	i	16.6
Cc1ccc(NCc2ccccc2O)cc1	82.3	0.331	94.7	i	0.5
CC(=O)c1cc(CN2CCN(C3CCN(C(C)C)CC3)C(CCO)C2)cs1 (stereo not given)	/	-0.22	/	i	0.6

Assay outcomes (PubChem)
